Calls of active or inactive are those of the source. The rule behind the calls is not given here. Where a SMILES comes first, the peptide text is derived from it. Bridges are numbered along the chain shown (N, C = ends). [ ]: non-standard residue; d: D form. The star is where a group is joined. Ileψ(thiazoline)Cys = CC[C@H](C)[C@H](N)C1=N[C@H](C(=O)*)CS1; pGlu = O=C1CC[C@@H](C(=O)O)N1; dOrn = NCCC[C@@H](N)C(=O)O; X2 = C(=C\c1ccccc1)/N*; X4 = C(=C/c1ccccc1)/N*
How the values were obtained:
NOMO-1 = assay: Cytotoxicity against human NOMO1 cells assessed as reduction in cell viability up to 10 uM after 24 hrs by MTT assay; type: functional, cell-based
Procedure, shortened: (§1)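 Suspension cells at 5 × 10^5 cells/mL, exposed 24 h to varying compound concentrations; 0.1% v/v DMSO as negative control. MTT added to 1 mg/mL final for 60 min, cells pelleted, formazan extracted in DMSO for 25 min at rt, A570 read with 650 nm reference. Viability relative to DMSO set at 100%; IC50 from fitted curves.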

HL-60 = assay: Cytotoxicity against human HL60 cells assessed as reduction in cell viability up to 10 uM after 24 hrs by MTT assay; type: functional, cell-based; procedure, shortened: as §1
A2780 = assay: Cytotoxicity against human A2780 cells assessed as reduction in cell viability up to 10 uM after 72 hrs by MTT assay; type: functional, cell-based
Procedure, shortened: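 A2780 ovarian carcinoma cells were grown in RPMI-1640 with 10% FBS, penicillin and streptomycin, about 9000 cells/well, preincubated overnight. Increasing compound concentrations were applied for 72 h, then MTT was added. Absorbance read at 544 nm minus the 690 nm reference.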

Ramos = assay: Cytotoxicity against human Ramos cells assessed as reduction in cell viability up to 10 uM after 24 hrs by MTT assay; type: functional, cell-based; procedure, shortened: as §1
Homo sapiens = species on record: Homo sapiens; assay: Cytotoxicity against human Jurkat 16 cells assessed as reduction in cell viability up to 10 uM after 24 hrs by MTT assay; type: functional, cell-based; procedure, shortened: as §1
Bacillus subtilis [1] = assay: Induction of cell envelope stress in Bacillus subtilis isolate 1S34 assessed as increase in liaI promoter activity at 10 ug after 14 to 18 hrs by beta-galactosidase reporter gene assay; type: functional, organism-based
Procedure, shortened: (§2)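 Agar-based β-galactosidase promoter-reporter assay. B. subtilis 1S34 grown to stationary phase in LB with spectinomycin 50 μg/mL, then set at 3 × 10^7 CFU/mL in LB soft agar (0.7%) containing X-Gal 150 μg/mL. Test compounds spotted at 20 nmol; reference antibiotics given on paper discs (5–30 μg). Plates read for promoter induction after 14–18 h at 30 °C.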

Bacillus subtilis [2] = assay: Induction of translation arrest in Bacillus subtilis isolate 1S34 assessed as increase in bmrC promoter activity at 10 ug after 14 to 18 hrs by beta-galactosidase reporter gene assay; type: functional, organism-based
Bacillus subtilis [3] = assay: Induction of cell envelope stress in Bacillus subtilis isolate 1S34 assessed as increase in ypuA promoter activity at 10 ug after 14 to 18 hrs by beta-galactosidase reporter gene assay; type: functional, organism-based; procedure, shortened: as §2
Bacillus subtilis [4] = assay: Induction of DNA damage in Bacillus subtilis isolate 1S34 assessed as increase in yorB promoter activity at 10 ug after 14 to 18 hrs by beta-galactosidase reporter gene assay; type: functional, organism-based; procedure, shortened: as §2
Bacillus subtilis [5] = assay: Induction of RNA damage in Bacillus subtilis isolate 1S34 assessed as increase in helD promoter activity at 10 ug after 14 to 18 hrs by beta-galactosidase reporter gene assay; type: functional, organism-based; procedure, shortened: as §2
Escherichia coli = assay: Antimicrobial activity against Escherichia coli after 16 to 20 hrs by broth micro dilution method; type: functional, organism-based
Procedure, shortened: (§3)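 Broth microdilution per CLSI in cation-adjusted Mueller-Hinton broth. Inoculum made by direct colony suspension, 5 × 10^5 CFU/mL final, added to serial 2-fold compound dilutions. Plates kept 16–20 h at 37 °C in ambient air. MIC is the lowest concentration with no visible growth. Strains are ATCC CLSI quality-control strains; A. baumannii 09987 is a Bonn clinical isolate.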

Klebsiella aerogenes = assay: Antimicrobial activity against Enterobacter aerogenes after 16 to 20 hrs by broth micro dilution method; type: functional, organism-based; procedure, shortened: as §3
Klebsiella pneumoniae = assay: Antimicrobial activity against Klebsiella pneumoniae after 16 to 20 hrs by broth micro dilution method; type: functional, organism-based; procedure, shortened: as §3
Pseudomonas aeruginosa = assay: Antimicrobial activity against Pseudomonas aeruginosa after 16 to 20 hrs by broth micro dilution method; type: functional, organism-based; procedure, shortened: as §3
Acinetobacter baumannii = assay: Antimicrobial activity against Acinetobacter baumannii isolate 09987 after 16 to 20 hrs by broth micro dilution method; type: functional, organism-based; procedure, shortened: as §3
[6] = system: Mycobacterium tuberculosis; assay: Antimicrobial activity against Mycobacterium tuberculosis H37Rv up to 100 uM after 5 days by resazurin dye based assay; type: functional, organism-based
Procedure, shortened: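 M. tuberculosis H37Rv was grown aerobically at 37 °C in Middlebrook 7H9 with ADS enrichment, 0.5% glycerol and 0.05% tyloxapol, then precultured to log phase (OD600 0.5−1). Cells were seeded at 1 × 10^5 per well on 2-fold dilutions over 100−0.78 μM and held 5 days at 37 °C. Resazurin was added for 16 h at ambient temperature, then cells were formalin-fixed and fluorescence read (ex 540, em 590 nm). Growth is relative to rifampicin (0%) and DMSO (100%).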

Bacillus subtilis [7] = assay: Induction of cell envelope stress in Bacillus subtilis isolate 1S34 assessed as increase in ypuA promoter activity at 30 ug after 14 to 18 hrs by beta-galactosidase reporter gene assay; type: functional, organism-based
Procedure, shortened: (§4)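 B. subtilis 1S34 β-galactosidase promoter reporters were grown in LB with spectinomycin (50 μg/mL) to stationary phase. Cells were set at 3 × 10^7 CFU/mL in LB soft agar (0.7%) containing X-Gal (150 μg/mL). Test compounds were spotted on the plates, with reference antibiotic discs as positive controls. Plates were incubated 14−18 h at 30 °C and read for promoter induction (blue colour).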

Bacillus subtilis [8] = assay: Induction of translation arrest in Bacillus subtilis isolate 1S34 assessed as increase in bmrC promoter activity at 30 ug after 14 to 18 hrs by beta-galactosidase reporter gene assay; type: functional, organism-based
Procedure, shortened: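 The bmrC promoter reporter in B. subtilis 1S34 was embedded at 3 × 10^7 CFU/mL in Belitzky minimal medium soft agar containing X-Gal (150 μg/mL). Test compounds were spotted, with reference antibiotic discs as positive controls. Plates were incubated at 37 °C and read for promoter-driven β-galactosidase induction.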

Bacillus subtilis [9] = assay: Induction of DNA damage in Bacillus subtilis isolate 1S34 assessed as increase in yorB promoter activity at 30 ug after 14 to 18 hrs by beta-galactosidase reporter gene assay; type: functional, organism-based; procedure, shortened: as §4
Bacillus subtilis [10] = assay: Induction of cell envelope stress in Bacillus subtilis isolate 1S34 assessed as increase in liaI promoter activity at 30 ug after 14 to 18 hrs by beta-galactosidase reporter gene assay; type: functional, organism-based; procedure, shortened: as §4
Bacillus subtilis [11] = assay: Induction of RNA damage in Bacillus subtilis isolate 1S34 assessed as increase in helD promoter activity at 30 ug after 14 to 18 hrs by beta-galactosidase reporter gene assay; type: functional, organism-based; procedure, shortened: as §4
Bacillus subtilis [12] = assay: Induction of DNA damage in Bacillus subtilis isolate 1S34 assessed as increase in yorB promoter activity at 5 ug after 14 to 18 hrs by beta-galactosidase reporter gene assay; type: functional, organism-based; procedure, shortened: as §2
Bacillus subtilis [13] = assay: Induction of cell envelope stress in Bacillus subtilis isolate 1S34 assessed as increase in ypuA promoter activity at 5 ug after 14 to 18 hrs by beta-galactosidase reporter gene assay; type: functional, organism-based; procedure, shortened: as §2
Bacillus subtilis [14] = assay: Induction of cell envelope stress in Bacillus subtilis isolate 1S34 assessed as increase in liaI promoter activity at 5 ug after 14 to 18 hrs by beta-galactosidase reporter gene assay; type: functional, organism-based; procedure, shortened: as §2
Bacillus subtilis [15] = assay: Induction of RNA damage in Bacillus subtilis isolate 1S34 assessed as increase in helD promoter activity at 5 ug after 14 to 18 hrs by beta-galactosidase reporter gene assay; type: functional, organism-based; procedure, shortened: as §2
Bacillus subtilis [16] = assay: Induction of translation arrest in Bacillus subtilis isolate 1S34 assessed as increase in bmrC promoter activity at 5 ug after 14 to 18 hrs by beta-galactosidase reporter gene assay; type: functional, organism-based

Structure (SMILES) | Activity (NOMO-1) | Activity (HL-60) | Activity (A2780) | Activity (Ramos) | Activity (Homo sapiens) | Activity (Escherichia coli) | Activity (Klebsiella aerogenes) | Activity (Klebsiella pneumoniae) | Activity (Pseudomonas aeruginosa) | Activity (Acinetobacter baumannii) | Activity [6] | further results
CC[C@H](C)[C@H](NC(=O)[C@@H]1CCC(=O)N1)C(=O)N[C@@H](CC(C)C)C(=O)N[C@H]1CSSC[C@@H](C(=O)N/C=C\c2ccccc2)NC(=O)[C@H](Cc2ccccc2)NC(=O)[C@@H]2CCCN2C(=O)[C@@H]2CCCN2C1=O ([pGlu]ILCPPFC-X4; disulfide 4-8) | inactive | inactive | inactive | inactive | inactive | – | – | – | – | – | – | –
CC[C@H](C)[C@H](N)C1=N[C@H](C(=O)N[C@@H](CC(C)C)C(=O)N[C@H](CCC(=O)O)C(=O)N[C@H](C(=O)N[C@H]2CCCCNC(=O)[C@H](CC(N)=O)NC(=O)[C@@H](CC(=O)O)NC(=O)[C@H](Cc3cnc[nH]3)NC(=O)[C@@H](Cc3ccccc3)NC(=O)[C@H]([C@@H](C)CC)NC(=O)[C@@H](CCCN)NC2=O)[C@@H](C)CC)CS1 ({Ileψ(thiazoline)Cys}-L[dE]IK[dOrn]I[dF]H[dD]N; lactam 4-C) | – | – | – | – | – | – | – | – | – | – | – | Activity (Bacillus subtilis [1]): Active; Activity (Bacillus subtilis [2]): Active; Activity (Bacillus subtilis [3]): Active; Activity (Bacillus subtilis [4]): Active; Activity (Bacillus subtilis [5]): Active
CC(C)[C@H](N)C(=O)N/C=C/c1ccccc1 | inactive | inactive | inactive | inactive | inactive | inactive | inactive | inactive | inactive | inactive | inactive | –
CC[C@H](C)[C@H](NC(=O)[C@@H]1CCC(=O)N1)C(=O)N[C@@H](CC(C)C)C(=O)N[C@H]1CSSC[C@@H](C(=O)N/C=C/c2ccccc2)NC(=O)[C@H](Cc2ccccc2)NC(=O)[C@@H]2CCCN2C(=O)[C@@H]2CCCN2C1=O ([pGlu]ILCPPFC-X2; disulfide 4-8) | inactive | inactive | inactive | inactive | inactive | inactive | inactive | inactive | inactive | inactive | inactive | –
O=C(N[C@H](CO)[C@H](O)c1ccc([N+](=O)[O-])cc1)C(Cl)Cl | – | – | – | – | – | – | – | – | – | – | – | Activity (Bacillus subtilis [1]): Active; Activity (Bacillus subtilis [2]): Active; Activity (Bacillus subtilis [3]): Active; Activity (Bacillus subtilis [4]): Active; Activity (Bacillus subtilis [5]): Active
CN[C@H](CC(C)C)C(=O)N[C@H]1C(=O)N[C@@H](CC(N)=O)C(=O)N[C@H]2C(=O)N[C@H]3C(=O)N[C@H](C(=O)N[C@H](C(=O)O)c4cc(O)cc(O)c4-c4cc3ccc4O)[C@H](O)c3ccc(c(Cl)c3)Oc3cc2cc(c3O[C@@H]2O[C@H](CO)[C@@H](O)[C@H](O)[C@H]2O[C@H]2C[C@](C)(N)[C@H](O)[C@H](C)O2)Oc2ccc(cc2Cl)[C@H]1O | – | – | – | – | – | – | – | – | – | – | – | Activity (Bacillus subtilis [7]): Active; Activity (Bacillus subtilis [8]): Active; Activity (Bacillus subtilis [9]): Active; Activity (Bacillus subtilis [10]): Active; Activity (Bacillus subtilis [11]): Active
CC(C)C[C@@H]1NC(=O)[C@@H]2CCCN2C(=O)[C@@H]2CCCN2C(=O)[C@@H](NC(=O)[C@@H]2CCC(=O)N2)CSSC[C@@H](C(=O)N2CCC[C@H]2C(N)=O)NC1=O ([pGlu]CPPLCP-NH2; disulfide 2-6) | inactive | inactive | inactive | inactive | inactive | inactive | inactive | inactive | inactive | inactive | inactive | –
O=C(O)c1cn(C2CC2)c2cc(N3CCNCC3)c(F)cc2c1=O | – | – | – | – | – | – | – | – | – | – | – | Activity (Bacillus subtilis [12]): Active; Activity (Bacillus subtilis [13]): Active; Activity (Bacillus subtilis [14]): Active; Activity (Bacillus subtilis [15]): Active; Activity (Bacillus subtilis [16]): Active
CO[C@H]1/C=C/O[C@@]2(C)Oc3c(C)c(O)c4c(O)c(c(/C=N/N5CCN(C)CC5)c(O)c4c3C2=O)NC(=O)/C(C)=C\C=C\[C@H](C)[C@H](O)[C@@H](C)[C@@H](O)[C@@H](C)[C@H](OC(C)=O)[C@@H]1C | – | – | – | – | – | – | – | – | – | – | – | Activity (Bacillus subtilis [7]): Active; Activity (Bacillus subtilis [8]): Active; Activity (Bacillus subtilis [9]): Active; Activity (Bacillus subtilis [10]): Active; Activity (Bacillus subtilis [11]): Active

— ChEMBL document CHEMBL4138145, “Cyclic Cystine-Bridged Peptides from the Marine Sponge Clathria basilana Induce Apoptosis in Tumor Cells and Depolarize the Bacterial Cytoplasmic Membrane” (J Nat Prod, 2017)
